Published values collected from several papers.
Lines come from different studies, so protocols differ.
BRAF V600E: Serine/threonine-protein kinase B-raf (BRAF, Homo sapiens, UniProt P15056, V600E)
BRAF: Serine/threonine-protein kinase B-raf (BRAF, Homo sapiens, UniProt P15056)

With Cc1cc(NC(=O)c2cccc3cc(-c4cccc5[nH]nc(N)c45)ccc23)ccc1F the activity vs control was 100% (BRAF V600E; enzyme activity; inhibitor; 0.1 µM).
The remaining binding of CCOCCn1cc(C(=O)Nc2ccc(-n3nc(-c4cccnc4)cc3C(F)(F)F)cn2)ccc1=O is reported as 97% (BRAF V600E; cell-free assay; competition with immobilised ligand; 1 µM).
The remaining signal of Nc1ncnc2occ(-c3ccc(NC(=O)Nc4cc(C(F)(F)F)ccc4F)cc3)c12 is reported as 0.8% (BRAF; cell-free assay; 20 µM).
For Cc1ccc(C(CS(=O)(=O)c2ccccc2)=NNC2=NC(=O)C(=NNc3ccc(Cl)cc3)S2)cc1, the inhibition was 46% (BRAF V600E; enzyme activity; inhibitor; ATP luminescence; 0.1 µM).
With Cc1ccc(C(=O)NCc2ccsc2)cc1C#Cc1cn(C(C)C)c2ncnc(N)c12 the activity vs control was 47% (BRAF; enzyme activity; inhibitor; 1 µM).
Cc1ccc(C(CS(=O)(=O)c2ccccc2)=NNC(N)=S)cc1 has an inhibition of 31% (BRAF V600E; enzyme activity; inhibitor; ATP luminescence; 10 nM).
CC(C)(C)c1nc(-c2cccc(NS(=O)(=O)c3c(F)cccc3F)c2F)c(-c2ccnc(N)n2)s1 has an activity vs control of 5% (BRAF; enzyme activity; inhibitor; radiometric; 1 µM).
COc1cc(Nc2c(C#N)cnc3cc(OCCCN4CCN(C)CC4)c(OC)cc23)c(Cl)cc1Cl has a remaining signal of 91.7% (BRAF; cell-free assay; 0.5 µM).
With O=C(Nc1cccnn1)N1CCC(=Cc2cccc(Oc3ccc(C(F)(F)F)cn3)c2)CC1 the remaining binding was 100% (BRAF V600E; cell-free assay; competition with immobilised ligand; 1 µM).
With O=C1NC(=O)c2cc(Nc3ccc(F)cc3)c(Nc3ccc(F)cc3)cc21 the remaining signal was 94.2% (BRAF; cell-free assay; 0.5 µM).
With CCCCN(CCCC)C(=O)CN1C[C@H](c2cc(OC)c3c(c2)OCO3)[C@@H](C(=O)O)[C@@H]1CC(C)(C)CCC the remaining binding was 89.1% (BRAF V600E; cell-free assay; competition with immobilised ligand; 1 µM).
For CN(c1nccc(-c2cnn3ncccc23)n1)C1CC1, the remaining binding was 100% (BRAF; binding; 1 µM).
For O=C(NS(=O)(=O)c1ccc(NCC2CCOCC2)c([N+](=O)[O-])c1)c1ccc(N2CCN(Cc3ccc(C(F)(F)F)cc3-c3ccc(Cl)cc3)CC2)cc1Oc1cnc2[nH]ccc2c1, the remaining binding was 83% (BRAF V600E; cell-free assay; competition with immobilised ligand; 1 µM).
For Cc1ccc(C(CS(=O)(=O)c2ccccc2)=NNC2=NC(=O)C(=NNc3ccccc3)S2)cc1, the inhibition was 67% (BRAF V600E; enzyme activity; inhibitor; ATP luminescence; 1 µM).
O=C(Nc1cnn(-c2csc(C(=O)NC3COC3)c2)c1)Nc1ccccc1Cl gave a remaining activity of 93.3% (BRAF; enzyme activity; inhibitor; 5 µM).
N[C@@H]1CCN(c2nccc(-c3cnn4ncccc34)n2)C1 gave a remaining binding of 100% (BRAF; binding; 1 µM).
The inhibition of NC(=S)NN=C(CS(=O)(=O)c1ccccc1)c1ccc(F)cc1 is reported as 51% (BRAF V600E; enzyme activity; inhibitor; ATP luminescence; 0.1 µM).
The remaining binding of Cc1nc(C2CCN(C(=O)c3ccc(OC(F)(F)F)cc3N)CC2)c2ncc(N3CCN(C)CC3)cc2n1 is reported as 100% (BRAF; cell-free assay; competition with immobilised ligand; 1 µM).
CC(C)(C)c1nc2c(s1)c1nc(N)ncc1c1ccc(NS(=O)(=O)c3c(F)cccc3F)c(F)c12 has a remaining activity of 27% (BRAF V600E; enzyme activity; inhibitor; radiometric; 1 µM).
For COc1cc2nccc(Oc3ccc(NC(=O)Nc4ccc(F)cc4F)c(F)c3)c2cc1OC, the ΔTm was over 10 °C (BRAF; thermal stability; DSF; 10 µM).
For C[C@H](c1ccc(F)cc1)N(Cc1cccc(C(=O)O)c1)C(=O)c1cnc2ccccc2c1, the remaining binding was 100% (BRAF V600E; cell-free assay; competition with immobilised ligand; 1 µM).
Cc1ccc(C(=O)Nc2ccc(CN3CCN(C)CC3)c(C(F)(F)F)c2)cc1C#Cc1cnc2cccnn12 gave a remaining signal of 4.5% (BRAF V600E; cell-free assay; 23.5 nM).
COc1ccc2cc(OCC3(C(=O)O)CN(C(=O)c4ccc(F)cc4)C3)ccc2c1 has a remaining binding of 93% (BRAF; cell-free assay; competition with immobilised ligand; 1 µM).
The remaining signal of C[C@@H]1CCN(C(=O)CC#N)C[C@@H]1N(C)c1ncnc2[nH]ccc12 is reported as 93.7% (BRAF; cell-free assay; 0.5 µM).
With Cc1ccc(C(CS(=O)(=O)c2ccccc2)=NNc2nc(C)c(N=Nc3ccccc3)s2)cc1 the inhibition was 63% (BRAF V600E; enzyme activity; inhibitor; ATP luminescence; 1 µM).
COc1cc(Cl)c(C(=O)N[C@@H](CN[C@H]2CC[C@@H](N)CC2)Cc2ccc(C#N)cc2)cc1-c1ccc(CN[C@H](C)c2ccc(C)cc2)o1 has a remaining activity of 97% (BRAF; enzyme activity; inhibitor; 1 µM).
The inhibition of Cc1ccc(C(CS(=O)(=O)c2ccccc2)=NNc2nc(-c3ccc(OCCCCOc4ccc(-c5csc(NN=C(CS(=O)(=O)c6ccccc6)c6ccc(C)cc6)n5)cc4)cc3)cs2)cc1 is reported as 32% (BRAF V600E; enzyme activity; inhibitor; ATP luminescence; 10 nM).
Cc1nc(N2CC[C@@H](O)C2)ncc1-c1cc(C(F)(F)F)cc2[nH]ncc12 has a remaining binding of 73% (BRAF; cell-free assay; competition with immobilised ligand; 1 µM).
CN(C)C1CCN(CC#Cc2nn(C3CCCC3)c3nc(NCc4ccccc4)ncc23)C1 (stereo not drawn) gave an inhibition of -3% (BRAF; enzyme activity; inhibitor; FRET; 0.1 µM).
COc1ccc(-c2csc(NN=C(CS(=O)(=O)c3ccccc3)c3ccc(F)cc3)n2)cc1 has an inhibition of 89% (BRAF V600E; enzyme activity; inhibitor; ATP luminescence; 10 µM).
